Measurements of several laboratories.
Each line is one published result; the experiments were not run side by side.
Target: Phosphatidylinositol 4-kinase beta (PI4KB, Homo sapiens, UniProt Q9UBF8)

C#Cc1n[nH]c2c(-c3cn([C@@H](C)c4ccccc4)c(=O)[nH]c3=O)cc(F)cc12
inhibition (enzyme activity, inhibitor; 0.1 µM): -2.5%

Cn1cc(-c2cc(F)cc(N3CCn4c(cc5c4CCCC5)C3=O)c2CO)cc(Nc2ccc(N3CCN(C4COC4)CC3)cn2)c1=O
inhibition (enzyme activity, inhibitor; 0.1 µM): -3%

C#Cc1n[nH]c2c(-c3cn(C(C)c4ccccn4)c(=O)[nH]c3=O)cc(F)cc12 (centres unmarked)
inhibition (enzyme activity, inhibitor; 1 µM): -4.1%

Cc1nn(C)cc1-c1nc2c(N3CCN(Cc4ccc(Cl)cc4)CC3)c(Cl)cnc2[nH]1
remaining binding (binding, competition with immobilised ligand; 1 µM): 100%

Cn1cc(-c2cccc(N3CCc4c(sc5c4CC(C)(C)C5)C3=O)c2CO)cc(Nc2ccncn2)c1=O
inhibition (enzyme activity, inhibitor; 1 µM): -4%

Cn1cncc1[C@](O)(COc1ccc(C#N)cc1-c1ccc(OC(F)(F)F)cc1)c1ccc(C#N)cc1
remaining binding (cell-free assay, competition with immobilised ligand; 1 µM): 94%

COc1ncccc1-c1cnn2ccc(N3CCN(C(=O)OC(C)C)CC3)nc12
remaining binding (binding, competition with immobilised ligand; 1 µM): 100%

Nc1ncc(-c2nc(N3CCOCC3)nc(N3CCOCC3)n2)c(C(F)F)n1
remaining binding (binding, competition with immobilised ligand; 10 µM): 75%
